The text below walks through data of ChEMBL document CHEMBL1134336, “Synthesis and SAR of a new series of COX-2-selective inhibitors: pyrazolo[1,5-a]pyrimidines” (J Med Chem, 2001).

Test [1] concerns the target T1, Prostaglandin G/H synthase 1 (Homo sapiens, UniProt P23219). The test is classed as cell-based, U-937.
Test [2] has as its target T1, Prostaglandin G/H synthase 1. In words: Percentage of inhibition of Prostaglandin G/H synthase 1 activity in human whole blood (HWB) at 10 uM. The test is classed as tissue-based. In outline:
(§1)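 COX-1: human blood left to clot spontaneously 5 h at 37 °C, then A23187 (5 μM) 30 min further. Stopped at 0 °C with EGTA/MeOH; supernatant TXB2 by enzyme immunoassay. Run in duplicate or repeated.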

The target is the same in test [3]. The test can be described thus: Percentage of inhibition of Prostaglandin G/H synthase 1 activity in human whole blood (HWB) at 1 uM. The test is classed as tissue-based. In outline:
as §1

For test [4], the target named is T2, Prostaglandin G/H synthase 2 (Homo sapiens) (UniProt P35354).
T2 sequence (whole entry): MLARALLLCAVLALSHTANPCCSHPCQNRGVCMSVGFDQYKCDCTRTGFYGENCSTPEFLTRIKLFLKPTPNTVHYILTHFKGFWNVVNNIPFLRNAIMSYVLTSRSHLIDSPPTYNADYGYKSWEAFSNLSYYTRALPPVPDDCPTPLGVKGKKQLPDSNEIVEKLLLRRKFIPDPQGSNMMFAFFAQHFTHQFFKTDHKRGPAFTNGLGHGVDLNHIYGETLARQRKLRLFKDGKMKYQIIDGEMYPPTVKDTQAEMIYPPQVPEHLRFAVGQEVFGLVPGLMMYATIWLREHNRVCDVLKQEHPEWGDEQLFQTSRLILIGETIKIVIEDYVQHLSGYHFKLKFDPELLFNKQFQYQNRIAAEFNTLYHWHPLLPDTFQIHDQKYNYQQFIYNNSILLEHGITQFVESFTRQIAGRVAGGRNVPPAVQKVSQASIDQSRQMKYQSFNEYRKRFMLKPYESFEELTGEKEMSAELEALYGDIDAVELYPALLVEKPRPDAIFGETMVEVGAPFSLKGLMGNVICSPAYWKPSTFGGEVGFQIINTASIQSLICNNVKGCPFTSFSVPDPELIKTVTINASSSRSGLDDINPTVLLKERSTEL
In words: Percentage of inhibition of Prostaglandin G/H synthase 2 activity in human whole blood (HWB) at 1 uM. The test is classed as tissue-based. In a few lines: (§2)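 COX-2: human whole blood stimulated with lipopolysaccharide 026:B6, 37 °C, 24 h, with aspirin (20 µg/mL) to block COX-1. PGE2 by enzyme immunoassay after centrifugation. Run in duplicate or repeated.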

Test [5] addresses T2, Prostaglandin G/H synthase 2 (Homo sapiens). In words: Percentage inhibition of Prostaglandin G/H synthase 2 activity in human whole blood (HWB) at 10 uM. The test is classed as tissue-based. In a few lines:
as §2

The subject of test [6] is Rattus norvegicus. The test can be described thus: In vivo inhibition of Carrageenan-induced rat paw edema was determined in male Sprague-Dawley rat at a dose of 30 mg/kg. The test is classed as functional. In a few lines:
(§3)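 Male Sprague-Dawley rats (175-200 g) dosed orally as suspension in 1% carboxymethyl cellulose/Tween-80 (10 mL/kg), 0.5 h before 0.1 mL 1% λ-carrageenan injected into hindpaw. Paw volume by water displacement plethysmometry before and 1-5 h after. Percent inhibition from areas under the curve, treated vs control.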
For orientation: In the carrageenan paw model, swelling and tenderness develop within hours.

The test system of test [7] is Rattus norvegicus. The test can be described thus: In vivo inhibition of Carrageenan-induced rat paw edema was determined in male Sprague-Dawley rat at a dose of 10 mg/kg. The test is classed as functional. In a few lines: as §3
The target of test [8] is T1, Prostaglandin G/H synthase 1. Particulars: Blood; at 10 µM.
Test [9] deals with T2, Prostaglandin G/H synthase 2 (Homo sapiens). In words: Percentage of inhibition of Prostaglandin G/H synthase 2 activity in human whole blood (HWB) at 10 uM. The test is classed as tissue-based. In outline: as §2

T1 sequence (P23219 whole entry): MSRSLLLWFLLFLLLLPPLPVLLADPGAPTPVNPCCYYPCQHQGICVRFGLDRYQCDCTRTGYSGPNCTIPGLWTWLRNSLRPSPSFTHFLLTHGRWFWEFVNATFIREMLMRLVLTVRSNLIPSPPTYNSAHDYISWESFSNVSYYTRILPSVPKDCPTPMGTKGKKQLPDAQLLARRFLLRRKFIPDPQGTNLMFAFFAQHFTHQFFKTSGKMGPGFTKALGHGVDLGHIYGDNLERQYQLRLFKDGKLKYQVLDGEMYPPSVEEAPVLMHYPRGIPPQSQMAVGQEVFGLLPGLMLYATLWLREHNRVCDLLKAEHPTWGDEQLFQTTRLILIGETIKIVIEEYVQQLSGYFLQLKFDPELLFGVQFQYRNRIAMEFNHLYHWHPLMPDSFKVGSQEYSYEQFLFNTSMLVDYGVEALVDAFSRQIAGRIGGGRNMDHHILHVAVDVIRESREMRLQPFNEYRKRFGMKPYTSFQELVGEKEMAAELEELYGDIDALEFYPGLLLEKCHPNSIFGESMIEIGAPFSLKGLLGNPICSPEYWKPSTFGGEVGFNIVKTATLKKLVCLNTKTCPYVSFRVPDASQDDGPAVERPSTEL

A word on the IC50: it is the concentration at which inhibition is half-maximal. The low end stands for inhibition by little substance, the high end for a need for much substance. As usually defined, the inhibition is the change of the read-out against control, counted positive when it falls. Lower therefore signals little suppression. Regarding `Cc1ccn2nc(-c3ccc(S(C)(=O)=O)cc3)c(-c3ccc(F)cc3)c2n1`, in test [1], the IC50 was > 10 µM. The compound also displayed an inhibition in [2] of 19%.
Consider `Cc1cn2nc(-c3ccc(S(C)(=O)=O)cc3)c(-c3ccc(F)cc3)c2nc1C`, for which the IC50 in test [1] was > 10 µM. Besides, the inhibition in test [2] was determined as 32.6%.
For `Cc1nc2c(-c3ccc(F)cc3)c(-c3ccc(S(C)(=O)=O)cc3)nn2c(C)c1C`, in that order: > 10 µM and 61.3%.
Regarding `Cc1cc(C)n2nc(-c3ccc(S(C)(=O)=O)cc3)c(-c3ccc(F)cc3)c2n1`, the IC50 in test [1] is > 10 µM. In [2], this compound showed an inhibition of 8.3%.
Regarding `CCc1cnc2c(-c3ccc(F)cc3)c(-c3ccc(S(C)(=O)=O)cc3)nn2c1C`, the inhibition in test [3] came to 0%; in [4] it was 50.3%; in test [2], 91.8%; in test [5], 100%.
Broadly, the inhibition in vivo is the relative decrease from the control value, in per cent. Low values mean a response near the control, high ones a response far below the control. As for `Cc1c(CO)cnc2c(-c3ccc(F)cc3)c(-c3ccc(S(C)(=O)=O)cc3)nn12`, the inhibition in vivo at 30 mg/kg in test [6] worked out at 17.3%. In addition, the inhibition in [4] is 26.1%; in test [2] it was 54.4%; in test [5] it was 77.7%.
Regarding `Cc1ccc(-c2c(-c3ccc(S(N)(=O)=O)cc3)nn3c(C)c(C)cnc23)cc1`, the values for the inhibition in test [4], in test [2] and in [5] were 65.7%, 33.5% and 100%, respectively. Moreover, at 10 mg/kg the inhibition in vivo in test [7] was 22.8%.
Turning to `Cc1cnc2c(-c3ccc(F)cc3)c(-c3ccc(S(C)(=O)=O)cc3)nn2c1`, the IC50 in test [1] is > 10 µM. This compound gave an inhibition in test [2] of 8.2%.
In test [6], `CS(=O)(=O)c1ccc(-c2nn3c4c(cnc3c2-c2ccc(F)cc2)C(=O)CC4)cc1` had an inhibition in vivo at 30 mg/kg of 26.3%. Further, the inhibition in test [4] came out at 0%; in test [2] it was 16.6%; in test [5], 75%.
Regarding `CCCCc1cc(C)nc2c(-c3ccc(F)cc3)c(-c3ccc(S(C)(=O)=O)cc3)nn12`, the inhibition in test [4] was 11%; in test [2] it was 0%; in [5], 58.3%.
Compound `CCOC(=O)c1cnc2c(-c3ccc(F)cc3)c(-c3ccc(S(C)(=O)=O)cc3)nn2c1C` came in with an inhibition in vivo at 30 mg/kg in [6] of 20.2%. The inhibition came out at 40.5% in test [4], 0% in test [2] and 100% in test [5].
As for `CS(=O)(=O)c1ccc(-c2nn3c4c(cnc3c2-c2ccc(F)cc2)CSC4)cc1`, the inhibition came out at 25% in [4], 0% in test [2] and 93.6% in test [5].
As to `Cc1ccnc2c(-c3ccc(F)cc3)c(-c3ccc(S(C)(=O)=O)cc3)nn12`, in test [1], the IC50 is > 10 µM. The inhibition in test [2] stood at 50.5%.
Take `Cc1ccn2c(-c3ccc(F)cc3)c(-c3ccc(S(C)(=O)=O)cc3)nc2c1C`: the inhibition in test [4] turned out to be 59.3%; in test [2] it was 0%; in [5], 66.7%.
For `CCc1nnc2c(-c3ccc(F)cc3)c(-c3ccc(S(C)(=O)=O)cc3)nn2c1CC`, in that order: 50.9%, 88.7% and 100%.
For the compound `CS(=O)(=O)c1ccc(-c2nn3cccnc3c2-c2ccc(F)cc2)cc1`, the IC50 in test [1] was > 10 µM. The inhibition is 35% in [2] and 36.2% in test [5].
Regarding `CS(=O)(=O)c1ccc(-c2nn3c(-c4ccccc4)ccnc3c2-c2ccc(F)cc2)cc1`, the results for the inhibition in test [4], in [2] and in [5] were 0%, 5.7% and 90.4%, respectively.
Taken in the same sequence, the figures for `CCCc1cnnc2c(-c3ccc(F)cc3)c(-c3ccc(S(C)(=O)=O)cc3)nn12` were 43.9%, 29.3% and 100%.
For the compound `CCCCc1cc(C)n2nc(-c3ccc(S(C)(=O)=O)cc3)c(-c3ccc(F)cc3)c2n1`, the inhibition in test [3] stood at 6.8%; in [4], 51.5%; in [2] it was 86.2%; in test [5], 100%.
For the compound `Cc1cnn2c(-c3ccc(F)cc3)c(-c3ccc(S(C)(=O)=O)cc3)nc2c1C`, the values for the inhibition in [4], in test [2] and in test [5] were 37.3%, 0% and 100%, respectively.
Consider `Cc1c(Br)cnc2c(-c3ccc(F)cc3)c(-c3ccc(S(C)(=O)=O)cc3)nn12`, for which the inhibition in test [3] came out at 18.9%; in test [4] it was 84.3%; in test [2], 83.8%; in test [5], 100%.
Take `CCc1nnc2c(-c3ccc(F)cc3)c(-c3ccc(S(C)(=O)=O)cc3)nn2c1C`: the figures for the inhibition in test [4], in test [2] and in [5] were 74.9%, 61.9% and 100%, respectively.
In [6], `CS(=O)(=O)c1ccc(-c2nn3c4c(cnc3c2-c2ccc(F)cc2)C(=O)CCC4)cc1` registered an inhibition in vivo at 30 mg/kg of 22.4%. Also, the inhibition in test [4] came to 30.4%; in test [2], 0%; in test [5], 95.3%.
For `Cc1cn2c(-c3ccc(F)cc3)c(-c3ccc(S(C)(=O)=O)cc3)nc2c(C)n1`, the inhibition is 0% in [4], 0% in [2] and 82.4% in [5].
Take `CS(=O)(=O)c1ccc(-c2nn3c4c(cnc3c2-c2ccc(F)cc2)CCCC4)cc1`: the inhibition in [4] worked out at 57.7%; in [2] it was 40.4%; in test [5], 100%.
Taken in the same sequence, the figures for `CCCCc1cnnc2c(-c3ccc(F)cc3)c(-c3ccc(S(C)(=O)=O)cc3)nn12` were 0.9%, 69.8% and 89.7%.
For `Cc1cnc2c(-c3ccc(F)cc3F)c(-c3ccc(S(C)(=O)=O)cc3)nn2c1C`, in that order: 61.1%, 80.8% and 100%.
For `CS(=O)(=O)c1ccc(-c2nn3c4c(cnc3c2-c2ccc(F)cc2)CCC4)cc1`, in that order: 48.3%, 0% and 90.4%.
In the case of `Cc1cnc2c(-c3ccc(F)cc3)c(-c3ccc(S(C)(=O)=O)cc3)nn2c1CO`, the inhibition was 56.5% in test [4], 42.7% in [2] and 100% in [5].
Taken in the same sequence, the figures for `CCCc1c(C(=O)O)cnc2c(-c3ccc(F)cc3)c(-c3ccc(S(C)(=O)=O)cc3)nn12` were 31.9%, 7.4% and 0%.
Take `Cc1cnc2c(-c3ccc(F)c(F)c3)c(-c3ccc(S(C)(=O)=O)cc3)nn2c1C`: the results for the inhibition in test [4], in [2] and in test [5] were 100%, 36.3% and 100%, respectively.
`COc1ccc2c(c1)c(CC(=O)O)c(C)n2C(=O)c1ccc(Cl)cc1` returned an inhibition in [8] of 100%.
Consider `CCCc1c(C)nnc2c(-c3ccc(F)cc3)c(-c3ccc(S(C)(=O)=O)cc3)nn12`, for which the inhibition in [4] is 17.9%; in test [2], 18.7%; in test [5] it was 95%.
With `CC(=O)c1cnc2c(-c3ccc(F)cc3)c(-c3ccc(S(C)(=O)=O)cc3)nn2c1C`, the inhibition in test [4] turned out to be 60.8%; in test [2] it was 71.1%; in test [5], 100%.
Taken in the same sequence, the figures for `Cc1ccc(-c2c(-c3ccc(S(C)(=O)=O)cc3)nn3c(C)c(C)cnc23)cc1` were 87.6%, 54.2% and 100%.
`Cc1c(Cl)nn2c(-c3ccc(F)cc3)c(-c3ccc(S(C)(=O)=O)cc3)nc2c1C`: the inhibition in test [9] is 100%; in test [8] it was 0%; in test [4] it was 35.4%.
Take `Cc1c(CF)cnc2c(-c3ccc(F)cc3)c(-c3ccc(S(C)(=O)=O)cc3)nn12`: the inhibition in test [4] was 4.4%; in test [2], 7.3%; in [5], 84.6%.
As for `Cc1c(C(F)(F)F)cnc2c(-c3ccc(F)cc3)c(-c3ccc(S(C)(=O)=O)cc3)nn12`, the inhibition was determined as 53.9% in [3], 69% in test [4], 100% in test [2] and 100% in [5].
As for `CS(=O)(=O)c1ccc(-c2nn3c4c(cnc3c2-c2ccc(F)cc2)SCC4)cc1`, the inhibition turned out to be 14.8% in test [4], 7% in test [2] and 90.7% in test [5].
